Assay results pooled from the literature.
Observed: enzyme activity
Mode: inhibitor
TYMS: Thymidylate synthase (TYMS, Homo sapiens, UniProt P04818)
DHODH: Dihydroorotate dehydrogenase (quinone), mitochondrial (DHODH, Homo sapiens, UniProt Q02127)
PSMB8: Proteasome subunit beta type-8 (PSMB8, Homo sapiens, UniProt P28062)
PTGS2: Prostaglandin G/H synthase 2 (PTGS2, Homo sapiens, UniProt P35354)
EPHA7: Ephrin type-A receptor 7 (EPHA7, Homo sapiens, UniProt Q15375)

Compound | target | technique | time | pH | notes | IC50
Oc1ccc2ccccc2n1 | Serum paraoxonase/arylesterase 1 (PON1, Homo sapiens, UniProt P27169) |  |  |  |  | 4.4 µM
COC(=O)C1CCN(C(=O)c2ccc(NCc3cnc4nc(N)nc(N)c4n3)cn2)CC1 | TYMS |  |  |  |  | 80 µM
CCOc1ccc2c(-c3cc(C)nc(Nc4cc(OC)cc(C(F)(F)F)c4)n3)cnn2n1 | Dual specificity tyrosine-phosphorylation-regulated kinase 3 (DYRK3, Homo sapiens, UniProt O43781) |  |  |  |  | > 10 µM
Cc1cnc(-c2ccc(-c3ccc(NC(=O)Nc4c(F)cc(F)cc4F)cc3F)c3c2C(=O)NC3)[nH]1 | Platelet-derived growth factor receptor beta (PDGFRB, Homo sapiens, UniProt P09619) |  |  |  |  | 0.0104 µM
COC[C@@H](C)NC1CCC(Nc2cc(-c3cccc(NCC4(C#N)CCOCC4)n3)c(Cl)cn2)CC1 (some centres unmarked) | Dual specificity tyrosine-phosphorylation-regulated kinase 1B (DYRK1B, Homo sapiens, UniProt Q9Y463) | FRET |  |  |  | 0.35 µM
CCOC(=O)C1CCN(C(=O)c2ccc(N(C)Cc3cnc4nc(N)nc(N)c4n3)cc2)CC1 | TYMS |  |  |  |  | 74 µM
Cc1nc(NC2CCc3cc(Cl)ccc3C2)c2c(C)noc2n1 (centres unmarked) | DHODH | absorbance |  |  |  | > 100 µM
CC(C)C[C@H](NC(=O)c1cc(Cl)ccc1Cl)C(=O)N[C@@H](CC(C)C)C(=O)N[C@H](/C=C/S(C)(=O)=O)Cc1ccc(CN)cc1 | PSMB8 |  |  |  | lysate | 1.83 µM
Cc1cc(Nc2ccc(C(C)(C)C)cc2)n2ncnc2n1 | DHODH |  |  |  |  | > 100 µM
Cc1ncc(C(=O)N[C@@H](CC2CCC(C)CC2)C(=O)N[C@@H](CC(C)C)C(=O)N[C@H](/C=C/S(C)(=O)=O)Cc2ccc(CN)cc2)s1 (some centres unmarked) | PSMB8 |  |  |  | lysate | > 10 µM
C[C@@H]1O[C@H](CNS(=O)(=O)c2ccc(C#CC3CC3)s2)[C@@H](O)[C@H](O)[C@@H]1O | Fucose-binding lectin PA-IIL (lecB, Pseudomonas aeruginosa, UniProt Q9HYN5) |  |  |  |  | 2.5 µM
O=C(CSc1ncn[nH]1)Nc1ccc(C23CC4CC(CC(C4)C2)C3)cc1 | Transcriptional enhancer factor TEF-4 (TEAD2, Homo sapiens, UniProt Q15562) |  |  |  |  | 0.71 µM
CC(C)=CCC[C@@H](C)c1ccc(C)c(O)c1 | UDP-glucuronosyltransferase 1A1 (UGT1A1, Homo sapiens, UniProt P22309) |  | 90 min |  |  | 11.3 µM
Cc1c(C(=O)NC(C)c2nc[nH]n2)[nH]c(Cl)c1C1(c2ccc(C(F)(F)F)nc2)CC1 (centres unmarked) | DHODH |  |  |  |  | > 100 µM
Cc1nc(Nc2ccc(S(F)(F)(F)(F)F)cc2)c2c(C(F)(F)F)noc2n1 | DHODH | absorbance |  |  |  | > 100 µM
Cc1ncc(C(=O)N[C@@H](CC2CCC(C3CCCCC3)CC2)C(=O)N[C@@H](CC(C)C)C(=O)N[C@H](/C=C/S(C)(=O)=O)Cc2ccc(CN)cc2)s1 (some centres unmarked) | PSMB8 |  |  |  | lysate | > 10 µM

Compound | target | technique | time | pH | notes | IC50
CS(=O)(=O)c1ccc(-c2nc3ccccn3c2Nc2ccccc2)cc1 | PTGS2 |  |  |  |  | 0.07 µM
CC/C(=N\NC(=O)C(C)Nc1ccccc1)c1ccc(O)c(C)c1O (centres unmarked) | Ribosomal protein S6 kinase beta-1 (RPS6KB1, Homo sapiens, UniProt P23443) |  |  |  |  | 0.0335 µM
Oc1ccc(Cl)cc1Nc1nc(NCC2CCCO2)c2ccccc2n1 (centres unmarked) | Lysosomal acid glucosylceramidase (GBA1, Homo sapiens, UniProt P04062, R534H) | fluorescence |  | pH 5.9 |  | 1.5 µM
CN1CCN(c2ccc(Nc3ncc4cc(C#N)c(=O)n(C5CCCC5)c4n3)cc2)CC1 | Dual specificity tyrosine-phosphorylation-regulated kinase 1A (DYRK1A, Homo sapiens, UniProt Q13627) |  |  |  |  | 0.807 µM
O=c1c2cc(Br)c(Br)n2cc2n1CCC2 | Proteasome subunit beta type-8, chymotrypsin-like site (PSMB8, Homo sapiens, UniProt P28062) |  |  |  |  | > 100 µM
Cc1nc(Nc2ccc(C(F)(F)F)cc2)c2c(C(F)(F)F)noc2n1 | DHODH | absorbance |  |  |  | 18 µM
Cc1ncc(C(=O)N[C@@H](CC(C)C)C(=O)N[C@@H](CC2CCC(C)CC2)C(=O)N[C@H](/C=C/S(C)(=O)=O)Cc2ccc(CN)cc2)s1 (some centres unmarked) | PSMB8 |  |  |  | lysate | > 10 µM
CCn1ncc2c1-c1cnc(N)c(c1)O[C@H](C)c1cc(F)ccc1-c1nn(C)nc1C2 | EPHA7 | radiometric |  |  |  | 0.379 µM
CC(C)C[C@H](NC(=O)[C@H](CC(C)C)NC(=O)[C@H](Cc1ccccc1)NC(=O)CN=[N+]=[N-])C(=O)N[C@H](/C=C/S(C)(=O)=O)Cc1ccc(CN)cc1 | PSMB8 |  |  |  | lysate | 1.3 µM
COc1ccc(S(=O)(=O)ON=C2C=C(C)C(=O)C(C)=C2)cc1 | CREB-binding protein (CREBBP, Homo sapiens, UniProt Q92793) | radiometric |  |  |  | > 100 µM
Cc1ncc(C(=O)N[C@H](C(=O)N[C@@H](CC(C)C)C(=O)N[C@H](/C=C/S(C)(=O)=O)Cc2ccc(CN)cc2)C2CCCCC2)s1 | PSMB8 |  |  |  | lysate | 3.14 µM
Cc1cccn2c(Nc3ccc(Cl)cc3)c(-c3ccc(S(C)(=O)=O)cc3)nc12 | PTGS2 |  |  |  |  | 0.14 µM
Cc1ncc(C(=O)N[C@@H](CC(C)C)C(=O)N[C@@H](CC2CCCCC2)C(=O)N[C@H](/C=C/S(C)(=O)=O)Cc2ccc(CN)cc2)s1 | PSMB8 |  |  |  | lysate | > 10 µM
O=C(O)C1=CC(=C(c2ccc(O)c(C(=O)O)c2)c2ccc(O)c(C(=O)O)c2)C=CC1=O | PFKM (Oryctolagus cuniculus, UniProt P00511) |  |  |  |  | 3.92 µM
COc1ccc(C[C@H](NC(=O)[C@H](C)NC(=O)CN2CCOCC2)C(=O)N[C@H](C(=O)[C@@]2(C)CO2)C2CCCCC2)cc1 | PSMB8 |  |  |  | lysate | > 10 µM
CC[C@@H]1[C@H](F)C(=O)N[C@@H]1COc1nccc2cc(C(N)=O)c(OC)cc12 | EPHA7 |  |  |  |  | > 5 µM
